Measured values from different studies.
Lines come from different studies, so protocols differ. pEC50, pIC50, pKd: −log10 of the molar value.
BACE1: Beta-secretase 1 (BACE1, Homo sapiens, UniProt P56817)
HTR1E: 5-hydroxytryptamine receptor 1E (HTR1E, Homo sapiens, UniProt P28566)

| Structure (SMILES) | target | test | quantity | value |
| --- | --- | --- | --- | --- |
| CNC(=O)c1ccc(-c2cnn3ccc(C(=O)N(C)c4ccc(Cl)c(C(=O)O)c4)cc23)cc1 | Non-receptor tyrosine-protein kinase TYK2 (TYK2, Homo sapiens, UniProt P29597) | enzyme activity, inhibitor | pIC50 | < 4.52 |
| c1ccc(-c2nnc(CN3CCN(c4ccccc4)CC3)o2)cc1 | BACE1 | enzyme activity, inhibitor, FRET | pIC50 | 5.32 |
| CC(N)Cc1c[nH]c2ccc(OCc3cccs3)cc12 (stereo not drawn) | HTR1E | G protein activation, agonist, BRET | pEC50 | 5.40 |
| CC[C@H](C)[C@H](NC(=O)[C@H](CO)NC(=O)CNC(=O)[C@@H](NC(=O)[C@@H](NC(=O)[C@@H](NC(=O)CN)[C@@H](C)O)C(C)C)[C@@H](C)O)C(=O)N[C@@H](CC(C)C)C(=O)N[C@H](C(=O)N1CCC[C@H]1C(=O)N[C@H](C(=O)N[C@@H](CC(=O)O)C(=O)N[C@@H](Cc1ccc(O)cc1)C(=O)NCC(=O)N[C@H]1CSSC[C@@H](C(=O)N[C@@H](CO)C(=O)N[C@H](C(=O)N[C@@H](C)C(=O)N[C@@H](CCSC)C(=O)N[C@@H](Cc2ccc(O)cc2)C(=O)NCC(=O)NCC(=O)N[C@H](C(=O)N[C@H](C(=O)N[C@@H](CC(=O)O)C(=O)N2CCC[C@H]2C(=O)N[C@H](C(=O)N[C@@H](CCCNC(=N)N)C(=O)N[C@@H](Cc2ccccc2)C(=O)N2CCC[C@H]2C(=O)N[C@@H](CC(N)=O)C(=O)N[C@@H](C)C(=O)N[C@@H](Cc2c[nH]c3ccccc23)C(=O)N[C@@H](CCCNC(=N)N)C(=O)N[C@@H](CCC(=O)O)C(=O)N[C@@H](CC(C)C)C(=O)O)[C@@H](C)CC)[C@@H](C)CC)C(C)C)C(C)C)NC(=O)[C@H](CC(C)C)NC(=O)[C@H](Cc2ccccc2)NC(=O)[C@@H]2CCCN2C(=O)[C@H](CC(N)=O)NC(=O)[C@H](Cc2ccccc2)NC1=O)[C@@H](C)CC)[C@@H](C)O | Neutrophil elastase (ELANE, Homo sapiens, UniProt P08246) | enzyme activity, inhibitor | pIC50 | < 4.00 |
| COC(=O)c1cc(N(C)C(=O)c2ccn3ncc(-c4ccc(C(=O)O)cc4)c3c2)ccc1Cl | Epidermal growth factor receptor (EGFR, Homo sapiens, UniProt P00533) | enzyme activity, inhibitor | pIC50 | < 4.52 |
| O=C(O)C(F)(F)C(F)(F)C(F)(F)C(F)(F)C(F)(F)C(F)(F)C(F)(F)F | Aldo-keto reductase family 1 member C4 (AKR1C4, Homo sapiens, UniProt P17516) | enzyme activity, inhibitor | pIC50 | ≤ 4.30 |
| C=CC(=O)N[C@H]1C=C(C)c2c(-c3cnc4ccccc4c3)c3c(N)ncnc3n2C1 | Epidermal growth factor receptor (EGFR, Homo sapiens, UniProt P00533, L858R/T790M) | enzyme activity, inhibitor | pIC50 | 8.96 |
| COc1cccc(C=NNC(=O)c2cc(-c3cn(C)c4ccccc34)on2)c1OC | BACE1 | enzyme activity, inhibitor, FRET | pIC50 | 5.08 |
| CCN(CC)C(=O)N[C@H]1C[C@@H]2c3cccc4[nH]cc(c34)C[C@H]2N(C)C1 | HTR1E | G protein activation, agonist, BRET | pEC50 | 5.74 |
| Cc1c2oc3c(C)ccc(C(=O)N[C@@H]4C(=O)N[C@H](C(C)C)C(=O)N5CCC[C@H]5C(=O)N(C)CC(=O)N(C)[C@@H](C(C)C)C(=O)O[C@@H]4C)c3nc-2c(C(=O)N[C@@H]2C(=O)N[C@H](C(C)C)C(=O)N3CCC[C@H]3C(=O)N(C)CC(=O)N(C)[C@@H](C(C)C)C(=O)O[C@@H]2C)c(N)c1=O | Palmitoyl-protein thioesterase 1 (Homo sapiens, UniProt P50897) | binding, MST | pKd | 6.63 |
| CNC(=O)c1ccc(-c2cnn3ccc(C(=O)N(C)c4ccc(Cl)c(C(=O)OC)c4)cc23)cc1 | Wee1-like protein kinase (WEE1, Homo sapiens, UniProt P30291) | enzyme activity, inhibitor | pIC50 | < 4.52 |
| Cn1cc(-c2cc(C(=O)NN=Cc3cccc([N+](=O)[O-])c3)no2)c2ccccc21 | BACE1 | enzyme activity, inhibitor, FRET | pIC50 | < 4.00 |
